Assay results reported in BindingDB's records for doi:10.1021/acs.jmedchem.7b01557 (University of Colorado, 2018).

Target: T1, Toll-like receptor 7 (Homo sapiens, UniProt Q9NYK1)
T1 sequence (Q9NYK1 whole entry): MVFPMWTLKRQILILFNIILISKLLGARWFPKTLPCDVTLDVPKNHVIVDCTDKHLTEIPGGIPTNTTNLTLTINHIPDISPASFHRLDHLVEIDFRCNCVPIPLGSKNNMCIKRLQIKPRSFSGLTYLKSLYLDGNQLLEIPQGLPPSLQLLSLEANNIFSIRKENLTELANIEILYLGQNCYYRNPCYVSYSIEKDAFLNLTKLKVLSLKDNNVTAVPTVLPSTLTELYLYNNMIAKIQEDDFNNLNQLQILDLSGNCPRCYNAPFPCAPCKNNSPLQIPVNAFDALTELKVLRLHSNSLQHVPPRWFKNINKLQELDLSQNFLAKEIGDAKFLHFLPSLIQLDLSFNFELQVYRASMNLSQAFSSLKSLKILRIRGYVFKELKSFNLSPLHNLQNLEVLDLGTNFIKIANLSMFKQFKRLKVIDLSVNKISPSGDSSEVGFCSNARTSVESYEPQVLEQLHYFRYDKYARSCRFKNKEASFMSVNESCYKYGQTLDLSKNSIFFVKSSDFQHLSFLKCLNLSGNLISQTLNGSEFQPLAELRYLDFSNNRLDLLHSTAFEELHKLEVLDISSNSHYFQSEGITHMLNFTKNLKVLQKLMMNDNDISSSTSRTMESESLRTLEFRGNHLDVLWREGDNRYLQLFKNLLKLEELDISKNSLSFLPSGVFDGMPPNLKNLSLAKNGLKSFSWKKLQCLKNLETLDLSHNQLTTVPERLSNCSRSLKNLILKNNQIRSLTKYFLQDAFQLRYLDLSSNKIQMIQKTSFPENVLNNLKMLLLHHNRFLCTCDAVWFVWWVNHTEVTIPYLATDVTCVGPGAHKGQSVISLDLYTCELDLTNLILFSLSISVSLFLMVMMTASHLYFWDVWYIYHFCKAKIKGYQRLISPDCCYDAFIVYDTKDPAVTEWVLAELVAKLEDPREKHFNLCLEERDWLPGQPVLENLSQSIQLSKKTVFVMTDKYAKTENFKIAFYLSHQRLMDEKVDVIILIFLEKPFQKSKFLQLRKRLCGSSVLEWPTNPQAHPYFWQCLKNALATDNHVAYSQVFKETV
Test: Antagonist activity at human TLR7 expressed in HEK293 cells assessed as inhibition of R848-induced NF-kappaB activation-mediated SEAP production after 24 hrs by Quanti-blue-based assay
Method in brief: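 HEK293 cells stably carrying a human TLR plus an NF-κB-driven SEAP reporter, seeded 5×10^4/well for 24 h at 37 °C, then stimulated: Pam3CSK4 100 µg/mL (TLR1/2), Pam2CSK4 100 µg/mL, poly I:C 5 µg/mL (TLR3), LPS 20 ng/mL (TLR4), flagellin 100 ng/mL (TLR5), R848 1 µg/mL (TLR7, TLR8), CpG-ODN2006 1 µg/mL (TLR9). After 24 h with compound, supernatant mixed with QUANTI-Blue, 1 h 37 °C, OD 620 nm.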

Row | IC50 [µM] | Structure (SMILES)
1 | 2.4 | CCc1ccc(-c2nc(C(=O)NNC(=O)c3ccccn3)cs2)cc1
2 | 7.9 | O=C(NNC(=O)c1ncccc1O)c1ccc(OC(F)(F)F)cc1
3 | 60 | Cc1nc(C(=O)NNC(=O)c2cccc(Cl)c2)cs1
4 | 0.99 | O=C(NNC(=O)c1csc(-c2ccc(C(F)(F)F)cc2)n1)c1ccccn1
5 | 1.9 | CN(C)c1ccc(-c2nc(C(=O)NNC(=O)c3ccccn3)cs2)cc1
6 | 27 | Nc1nccnc1C(=O)NNC(=O)c1ccc(OC(F)(F)F)cc1
7 | 23.2 | O=C(NNC(=O)c1csc(-c2cccnc2)n1)c1ccccn1
8 | 1.02 | O=C(NNC(=O)c1csc(-c2cccc(C(F)(F)F)c2)n1)c1ccccn1
9 | 27.8 | O=C(NNC(=O)c1ncccc1O)c1ccc(Cl)cc1
10 | 17.3 | O=C(NNC(=O)c1ncccc1O)c1ccc(Br)cc1
11 | 14 | CC(C)c1nc(C(=O)NNC(=O)c2ccccn2)cs1
12 | 1.83 | Cc1ccc(-c2nc(C(=O)NNC(=O)c3ccccn3)cs2)cc1
13 | 0.9 | O=C(NNC(=O)c1csc(-c2cccc(Br)c2)n1)c1ccccn1
14 | 1 | O=C(NNC(=O)c1csc(-c2cccc(Cl)c2)n1)c1ccccn1
15 | 14.2 | O=C(NNC(=O)c1ncccc1O)c1cccc(C(F)(F)F)c1
16 | 0.44 | O=C(NNC(=O)c1csc(-c2cc(Cl)cc(Cl)c2)n1)c1ccccn1
17 | 15 | O=C(NNC(=O)c1ccccn1)c1cccc(C(F)(F)F)c1
18 | 4.4 | O=C(NNC(=O)c1csc(-c2ccc(F)cc2)n1)c1ccccn1

Row | IC50 [µM] | Structure (SMILES)
19 | 2.1 | O=C(NNC(=O)c1csc(-c2ccc(Cl)cc2)n1)c1ccccn1
20 | 22 | O=C(NNC(=O)c1ccccn1)c1ccc(OC(F)(F)F)cc1
21 | 17 | O=C(NNC(=O)c1ccccn1)c1ccc(C(F)(F)F)cc1
22 | 2.6 | O=C(NNC(=O)c1csc(-c2cccc(F)c2)n1)c1ccccn1
23 | 3.09 | COc1ccc(-c2nc(C(=O)NNC(=O)c3ccccn3)cs2)cc1
24 | 24.7 | O=C(NNC(=O)c1ccccn1)c1ccc(Cl)cc1
25 | 13.4 | O=C(NNC(=O)c1ncccc1O)c1ccc(C(F)(F)F)cc1
26 | 3.9 | COc1ccc(-c2nc(C(=O)NNC(=O)c3ccccn3)cs2)cc1OC
27 | 0.26 | O=C(NNC(=O)c1csc(-c2ccc(Cl)cc2Cl)n1)c1ccccn1
28 | 16 | Nc1cccnc1C(=O)NNC(=O)c1cccc(C(F)(F)F)c1
29 | 38 | Nc1nccnc1C(=O)NNC(=O)c1cccc(C(F)(F)F)c1
30 | 0.5 | O=C(NNC(=O)c1csc(-c2cccc(Cl)c2Cl)n1)c1ccccn1
31 | 30 | Cc1nc(C(=O)NNC(=O)c2ccccn2)cs1
32 | 25 | Nc1nccnc1C(=O)NNC(=O)c1ccc(C(F)(F)F)cc1
33 | 44.8 | Cc1nc(C(=O)NNC(=O)c2ccc(Cl)cc2)cs1
34 | 17 | O=C(NNC(=O)c1ccccn1)c1ccc(Br)cc1
35 | 5.8 | O=C(NNC(=O)c1csc(-c2ccccc2)n1)c1ccccn1
